Source: ChEMBL document CHEMBL2396592, “Discovery of Dap-3 polymyxin analogues for the treatment of multidrug-resistant Gram-negative nosocomial infections” (J Med Chem, 2013)
≈ marks a conversion by molar mass, not a printed value. Where a SMILES comes first, the peptide text is derived from it. Bridges are numbered along the chain shown (N, C = ends). [ ]: non-standard residue; d: D form. The star is where a group is joined. Benzoyl(4-Ph) = O=C(c1ccc(-c2ccccc2)cc1)*; X7 = N#Cc1ccc(-c2cc(C(=O)*)ccc2Cl)cc1; X5 = O=C(c1ccc(Cl)c(-c2ccccn2)c1)*; X1 = O=C(c1cnnc(-c2ccccc2)c1)*; Dab = NCC[C@H](N)C(=O)O; Dap = NC[C@H](N)C(=O)O

Experiments:
[1] = Cytotoxicity against human RPTEC after 24 hrs by LDH assay; assay type: cell-based; settings: RPTEC cells, read-out: TC50
Procedure, shortened: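 Primary human renal proximal tubule epithelial cells in REGM (EGF, hydrocortisone, epinephrine, insulin, T3, transferrin, gentamycin/amphotericin-B, FBS). After 72 h of growth at 37 °C, 5% CO2, cells were exposed for 24 h to aqueous compound at 100, 67, 44, 30, 20 and 13 μM. LDH release into the supernatant was measured by kit and TC50 (μM) derived, with PMB and PMBN as controls.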

Escherichia coli = assay: Antibacterial activity against polymyxin-sensitive Escherichia coli isolate 1 assessed as growth inhibition by broth microdilution method; assay type: functional
Klebsiella pneumoniae = assay: Antibacterial activity against polymyxin-sensitive ESBL-positive Klebsiella pneumoniae clinical isolate 3700 assessed as growth inhibition by broth microdilution method; assay type: functional
Acinetobacter baumannii [2] = assay: Antibacterial activity against polymyxin-sensitive Acinetobacter baumannii clinical isolate 3167 assessed as growth inhibition by broth microdilution method; assay type: functional
Acinetobacter baumannii [3] = assay: Antibacterial activity against polymyxin-resistant Acinetobacter baumannii clinical isolate 1649 assessed as growth inhibition by broth microdilution method; assay type: functional
Acinetobacter baumannii [4] = assay: Bactericidal activity against polymyxin-resistant Acinetobacter baumannii clinical isolate 1649; assay type: functional
Pseudomonas aeruginosa [5] = assay: Antibacterial activity against polymyxin-sensitive Pseudomonas aeruginosa 1401 assessed as growth inhibition by broth microdilution method; assay type: functional
Procedure, shortened: (§1)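 CLSI broth microdilution MIC against P. aeruginosa 1401 (PA01) and 1402 (UC12120), the two strains used in the mouse thigh model.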

Pseudomonas aeruginosa [6] = assay: Antibacterial activity against polymyxin-resistant Pseudomonas aeruginosa clinical isolate 1646 assessed as growth inhibition by broth microdilution method; assay type: functional
Procedure, shortened: (§2)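 Test strain PA-1646 is a P. aeruginosa isolate with a mutated PmrAB two-component system. The system is constitutively active, so the modified lipid A moiety is constantly expressed on the cell surface, giving a polymyxin-resistant phenotype.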

Pseudomonas aeruginosa [7] = assay: Bactericidal activity against polymyxin-resistant Pseudomonas aeruginosa clinical isolate 1646; assay type: functional; procedure, shortened: as §2
Canis familiaris [8] = assay: Ratio of compound fAUC in beagle dog at 11 mg/kg, iv bid for 7 days to polymyxin B fAUC in beagle dog at 6 mg/kg, iv bid for 7 days; assay type: ADME, organism-based, Canis lupus familiaris; settings: in vivo, 168 h
[9] = Ratio of fAUC in ICR mouse neutropenic infection model to MIC for Pseudomonas aeruginosa assessed during measurement of 1 log decrease parameter; assay type: functional
[10] = Ratio of fAUC in ICR mouse neutropenic infection model to MIC for Pseudomonas aeruginosa assessed during measurement of statis parameter; assay type: functional
[11] = Ratio of fAUC in ICR mouse neutropenic infection model to MIC for Pseudomonas aeruginosa assessed during measurement of 50% of maximal efficacy; assay type: functional
[12] = Ratio of fAUC in ICR mouse neutropenic infection model to MIC for Pseudomonas aeruginosa assessed during measurement of exposure index required for 80%; assay type: functional
[13] = Plasma protein binding in ICR mouse neutropenic infection model; assay type: ADME, cell-free; settings: read-out: PPB (converted)
Pseudomonas aeruginosa [14] = assay: Antibacterial activity against Pseudomonas aeruginosa 1402 assessed as growth inhibition by broth microdilution method; assay type: functional; procedure, shortened: as §1
Mus musculus = assay: fAUC in ICR mouse neutropenic infection model at 12.5 to 75 mg/kg, sc; assay type: ADME, organism-based; design: dose 12.5-75 mg/kg, route subcutaneous; settings: in vivo
Procedure, shortened: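 Infected neutropenic female ICR mice (~25 g; cyclophosphamide 150 and 100 mg/kg IP at 4 and 1 days before inoculation) received single SC doses of 12.5–75 mg/kg. Six mice per time point were sampled by cardiac puncture at eight times over 12 h, and plasma was assayed by LC-MS.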

[15] = Fraction unbound in beagle dog plasma; assay type: ADME, cell-free, Canis lupus familiaris
Canis familiaris [16] = assay: fAUC in beagle dog at 11 mg/kg, iv bid administered as bolus dose for 7 days measured at 1 to 7 days; assay type: ADME, organism-based, Canis lupus familiaris; design: dose 11 mg/kg, route intravenous; settings: in vivo
Canis familiaris [17] = assay: fAUC in beagle dog at 20 mg/kg, iv bid administered as bolus dose for 7 days measured at 1 to 7 days; assay type: ADME, organism-based, Canis lupus familiaris; design: dose 20 mg/kg, route intravenous; settings: in vivo
Canis familiaris [18] = assay: fAUC in beagle dog at 5 mg/kg, iv bid administered as bolus dose for 7 days measured at 1 to 7 days; assay type: ADME, organism-based, Canis lupus familiaris; design: dose 5 mg/kg, route intravenous; settings: in vivo
[19] = Fraction unbound in Wistar Han rat plasma; assay type: ADME, cell-free
Canis familiaris [20] = assay: Nephrotoxicity in beagle dog assessed as incidence of necrotic kidney lesions at 5 to 20 mg/kg, iv bid administered as bolus dose for 7 days measured at 1 to 7 days by microscopic analysis; assay type: toxicity, organism-based, Canis lupus familiaris; design: route intravenous; settings: in vivo
Procedure, shortened: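 Male and female Beagle dogs, 5–11 kg, received IV bolus twice daily (≥6 h apart) for 7 days at 0 (0.9% saline), 5, 11 or 20 mg/kg/day. Necropsy was the day after the last dose. Kidney proximal tubules were examined microscopically for degeneration/regeneration and graded in severity. Incidence is given as animals with lesions over animals tested.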

Rattus norvegicus [21] = assay: fAUC in Wistar Han rat at 8 mg/kg, iv bid administered as bolus dose for 7 days measured at 1 to 7 days; assay type: ADME, organism-based; design: dose 8 mg/kg, route intravenous; settings: in vivo
Rattus norvegicus [22] = assay: fAUC in Wistar Han rat at 4 mg/kg, iv bid administered as bolus dose for 7 days measured at 1 to 7 days; assay type: ADME, organism-based; design: dose 4 mg/kg, route intravenous; settings: in vivo
Rattus norvegicus [23] = assay: Nephrotoxicity in Wistar Han rat assessed as incidence of necrotic kidney lesions at 4 to 8 mg/kg, iv bid administered as bolus dose for 7 days measured at 1 to 7 days by microscopic analysis; assay type: toxicity, organism-based; design: route intravenous; settings: in vivo
Procedure, shortened: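 Male Wistar Han IGS rats, 6–9 weeks old, received IV bolus twice daily (≥6 h apart) for 7 days at 0 (0.9% saline), 4 or 8 mg/kg/day. Necropsy was the day after the last dose. Kidneys were weighed and examined microscopically for proximal tubule epithelial degeneration/regeneration, graded minimal to severe. Incidence is given as animals with lesions over animals tested.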

Pseudomonas aeruginosa [24] = assay: Antibacterial activity against polymyxin-resistant Pseudomonas aeruginosa clinical isolates assessed as growth inhibition by broth microdilution method

Compound: CC(C)C[C@@H]1NC(=O)[C@@H](Cc2ccccc2)NC(=O)[C@H](CCN)NC(=O)[C@@H](NC(=O)[C@H](CN)NC(=O)[C@@H](NC(=O)[C@H](CCN)NC(=O)c2ccc(-c3ccccc3)cc2)[C@@H](C)O)CCNC(=O)[C@H]([C@@H](C)O)NC(=O)[C@H](CCN)NC(=O)[C@H](CCN)NC1=O ({Benzoyl(4-Ph)}-[Dab]T[Dap][Dab][Dab][dF]L[Dab][Dab]T; lactam 4-C)
- CC50 at 24 h [1]: 28 µM
- MIC (Escherichia coli): 0.25 µg/mL
- MIC (Klebsiella pneumoniae): 0.25 µg/mL
- MIC (Acinetobacter baumannii [2]): 0.25 µg/mL
- MIC (Acinetobacter baumannii [3]): 1 µg/mL
- MBC (Acinetobacter baumannii [4]): 1 µg/mL (≈ 0.813 µM)
- MIC (Pseudomonas aeruginosa [5]): 0.5 µg/mL
- MIC (Pseudomonas aeruginosa [6]): 0.5 µg/mL
- MBC (Pseudomonas aeruginosa [7]): 1 µg/mL (≈ 0.813 µM)

Compound: CC(C)C[C@@H]1NC(=O)[C@@H](Cc2ccccc2)NC(=O)[C@H](CCN)NC(=O)[C@@H](NC(=O)[C@H](CN)NC(=O)[C@@H](NC(=O)[C@H](CCN)NC(=O)c2ccc(Cl)c(-c3ccccn3)c2)[C@@H](C)O)CCNC(=O)[C@H]([C@@H](C)O)NC(=O)[C@H](CCN)NC(=O)[C@H](CCN)NC1=O (X5-[Dab]T[Dap][Dab][Dab][dF]L[Dab][Dab]T; lactam 4-C)
- CC50 at 24 h [1]: 72 µM
- MIC (Escherichia coli): 0.25 µg/mL
- MIC (Klebsiella pneumoniae): 0.25 µg/mL
- MIC (Acinetobacter baumannii [2]): 0.25 µg/mL
- MIC (Acinetobacter baumannii [3]): 4 µg/mL
- MBC (Acinetobacter baumannii [4]): 4 µg/mL (≈ 3.16 µM)
- MIC (Pseudomonas aeruginosa [5]): 1 µg/mL
- MIC (Pseudomonas aeruginosa [6]): 4 µg/mL
- MBC (Pseudomonas aeruginosa [7]): 16 µg/mL (≈ 12.6 µM)

Compound: CC(C)C[C@@H]1NC(=O)[C@@H](Cc2ccccc2)NC(=O)[C@H](CCN)NC(=O)[C@@H](NC(=O)[C@H](CN)NC(=O)[C@@H](NC(=O)[C@H](CCN)NC(=O)c2ccc(Cl)c(-c3ccc(C#N)cc3)c2)[C@@H](C)O)CCNC(=O)[C@H]([C@@H](C)O)NC(=O)[C@H](CCN)NC(=O)[C@H](CCN)NC1=O (X7-[Dab]T[Dap][Dab][Dab][dF]L[Dab][Dab]T; lactam 4-C)
- CC50 at 24 h [1]: 20 µM
- MIC (Escherichia coli): 0.5 µg/mL
- MIC (Klebsiella pneumoniae): 0.5 µg/mL
- MIC (Acinetobacter baumannii [2]): 0.5 µg/mL
- MIC (Acinetobacter baumannii [3]): 4 µg/mL
- MBC (Acinetobacter baumannii [4]): 4 µg/mL (≈ 3.1 µM)
- MIC (Pseudomonas aeruginosa [5]): 1 µg/mL
- MIC (Pseudomonas aeruginosa [6]): 1 µg/mL
- MBC (Pseudomonas aeruginosa [7]): 4 µg/mL (≈ 3.1 µM)

Compound: CC(C)C[C@@H]1NC(=O)[C@@H](Cc2ccccc2)NC(=O)[C@H](CCN)NC(=O)[C@@H](NC(=O)[C@H](CN)NC(=O)[C@@H](NC(=O)[C@H](CCN)NC(=O)c2ccc(=O)n(-c3ccccc3)c2)[C@@H](C)O)CCNC(=O)[C@H]([C@@H](C)O)NC(=O)[C@H](CCN)NC(=O)[C@H](CCN)NC1=O
- fAUC ratio (Canis familiaris [8]): 1.5
- fAUC/MIC [9]: 109.63
- fAUC/MIC [10]: 85.26
- fAUC/MIC [11]: 87.92
- fAUC/MIC [12]: 157.55
- fraction unbound [13]: 0.54
- MIC (Pseudomonas aeruginosa [14]): 0.5 µg/mL
- fAUC (Mus musculus): 7200 ng·h/mL
- fraction unbound [15]: 0.58
- fAUC (Canis familiaris [16]): 64000 ng·h/mL
- fAUC (Canis familiaris [17]): 114000 ng·h/mL
- fAUC (Canis familiaris [18]): 20000 ng·h/mL
- fraction unbound [19]: 0.81
- Activity (Canis familiaris [20]): Toxic
- fAUC (Rattus norvegicus [21]): 29000 ng·h/mL
- fAUC (Rattus norvegicus [22]): 13000 ng·h/mL
- Activity (Rattus norvegicus [23]): Non-toxic
- CC50 at 24 h [1]: > 100 µM
- MIC50 (Escherichia coli): 1 µg/mL
- MIC90 (Escherichia coli): 2 µg/mL
- MIC50 (Klebsiella pneumoniae): 0.5 µg/mL
- MIC90 (Klebsiella pneumoniae): 1 µg/mL
- MIC50 (Acinetobacter baumannii [2]): 2 µg/mL
- MIC90 (Acinetobacter baumannii [2]): 2 µg/mL
- MIC50 (Acinetobacter baumannii [3]): 4 µg/mL
- MIC90 (Acinetobacter baumannii [3]): 16 µg/mL
- MBC (Acinetobacter baumannii [4]): 2 µg/mL (≈ 1.6 µM)
- MIC50 (Pseudomonas aeruginosa [5]): 1 µg/mL
- MIC90 (Pseudomonas aeruginosa [5]): 2 µg/mL
- MIC (Pseudomonas aeruginosa [6]): 4 µg/mL
- MIC50 (Pseudomonas aeruginosa [6]): 2 µg/mL
- MBC (Pseudomonas aeruginosa [7]): 8 µg/mL (≈ 6.42 µM)
- MIC90 (Pseudomonas aeruginosa [24]): 8 µg/mL

Compound: CC(C)C[C@@H]1NC(=O)[C@@H](Cc2ccccc2)NC(=O)[C@H](CCN)NC(=O)[C@@H](NC(=O)[C@H](CN)NC(=O)[C@@H](NC(=O)[C@H](CCN)NC(=O)c2cnnc(-c3ccccc3)c2)[C@@H](C)O)CCNC(=O)[C@H]([C@@H](C)O)NC(=O)[C@H](CCN)NC(=O)[C@H](CCN)NC1=O (X1-[Dab]T[Dap][Dab][Dab][dF]L[Dab][Dab]T; lactam 4-C)
- CC50 at 24 h [1]: 84 µM
- MIC (Escherichia coli): 0.125 µg/mL
- MIC (Klebsiella pneumoniae): 0.125 µg/mL
- MIC (Acinetobacter baumannii [2]): 0.25 µg/mL
- MIC (Acinetobacter baumannii [3]): 2 µg/mL
- MBC (Acinetobacter baumannii [4]): 4 µg/mL (≈ 3.25 µM)
- MIC (Pseudomonas aeruginosa [5]): 0.25 µg/mL
- MIC (Pseudomonas aeruginosa [6]): 2 µg/mL
- MBC (Pseudomonas aeruginosa [7]): 8 µg/mL (≈ 6.5 µM)
